pKi: −log10 of the molar value.
Tests used:
Rattus norvegicus [1] = test: Distribution of radioactivity in rat brain 5 min after intravenous administration of iodine labeled compound; format: ADME, organism-based; details: in vivo
Rattus norvegicus [2] = test: Distribution of radioactivity in rat brain region prefrontal cortex 60 min after intravenous administration of iodine labeled compound in presence of reboxetine blocker in study 2; format: ADME, organism-based; details: in vivo, 1 h
Summary of the method: (§1)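 Male Sprague–Dawley rats (250–300 g), ketamine-anesthetized. Blocker (2 mg/kg) or none was given iv 15 min before tail-vein radioligand (10 µCi in 0.2 mL 10% EtOH/saline). Rats were killed at 60 min with im pentobarbital. Brain regions were dissected, weighed and gamma-counted. % dose/g was taken from decay-corrected, background-subtracted counts versus the injected dose.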

Rattus norvegicus [3] = test: Distribution of radioactivity in rat kidney 5 min after intravenous administration of iodine labeled compound; format: ADME, organism-based; details: in vivo
Summary of the method: (§2)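 Tail-vein injection of [123I]ZIENT (10 μCi in 0.2 mL 10% EtOH/0.9% NaCl, then 0.4 mL saline flush) into ketamine-anaesthetised male Sprague–Dawley rats (225–300 g). Animals were killed by cardiac excision at set times. Organs were excised, rinsed, blotted, weighed and gamma-counted. % dose/g was calculated against diluted aliquots of injectate. Mean ± SE, n=4–5.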

Rattus norvegicus [4] = test: Distribution of radioactivity in rat brain region pons 60 min after intravenous administration of iodine labeled compound in absence of blocker in study 1; format: ADME, organism-based; details: in vivo, 1 h; summary of the method: as §1
Rattus norvegicus [5] = test: Ratio of distribution of radioactivity in rat brain prefrontal cortex and cerebellum 30 min after intravenous administration of iodine labeled compound; format: ADME, organism-based; details: in vivo, 0.5 h
Summary of the method: (§3)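 Male Sprague–Dawley rats (225–300 g) under ketamine anaesthesia were given [123I]ZIENT (10 μCi) in 0.2 mL 10% EtOH/0.9% NaCl into the tail vein, with a saline flush. Hypothalamus, prefrontal cortex, striatum, pons and cerebellum were dissected and gamma-counted. % injected dose/g came from decay-corrected counts against the diluted injected dose, and region/cerebellum ratios were taken from these. Mean ± SE, n=4–5.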

Rattus norvegicus [6] = test: Distribution of radioactivity in rat liver 30 min after intravenous administration of iodine labeled compound; format: ADME, organism-based; details: in vivo, 0.5 h; summary of the method: as §2
Rattus norvegicus [7] = test: Ratio of distribution of radioactivity in rat brain region pons and cerebellum 60 min after intravenous administration of iodine labeled compound in absence of blocker in study 1; format: ADME, organism-based; details: in vivo, 1 h
Rattus norvegicus [8] = test: Ratio of distribution of radioactivity in rat brain region pons and cerebellum 60 min after intravenous administration of iodine labeled compound in presence of fluvoxamine blocker in study 1; format: ADME, organism-based; details: in vivo, 1 h
Rattus norvegicus [9] = test: Ratio of distribution of radioactivity in rat brain region striatum and cerebellum 60 min after intravenous administration of iodine labeled compound in presence of fluvoxamine blocker in study 1; format: ADME, organism-based; details: in vivo, 1 h
Rattus norvegicus [10] = test: Distribution of radioactivity in rat brain region hypothalamus 60 min after intravenous administration of iodine labeled compound in absence of blocker in study 1; format: ADME, organism-based; details: in vivo, 1 h; summary of the method: as §1
Rattus norvegicus [11] = test: Ratio of distribution of radioactivity in rat brain region pons and cerebellum 60 min after intravenous administration of iodine labeled compound in absence of blocker in study 2; format: ADME, organism-based; details: in vivo, 1 h
Rattus norvegicus [12] = test: Distribution of radioactivity in rat brain pons 5 min after intravenous administration of iodine labeled compound; format: ADME, organism-based; details: in vivo
Summary of the method: (§4)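 Male Sprague–Dawley rats (225–300 g) under ketamine received 10 µCi radioligand iv (tail vein) in 10% EtOH/saline. Hypothalamus, prefrontal cortex, striatum, pons and cerebellum were dissected, weighed and gamma-counted. % injected dose/g was taken from decay-corrected counts versus diluted dose. Mean ± SE and range, n=5 (5, 30 min) or 4 (60, 120 min).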

Rattus norvegicus [13] = test: Ratio of distribution of radioactivity in rat brain region hypothalamus and cerebellum 60 min after intravenous administration of iodine labeled compound in presence of RTI-113 blocker in study 1; format: ADME, organism-based; details: in vivo, 1 h
Rattus norvegicus [14] = test: Ratio of distribution of radioactivity in rat brain hypothalamus and cerebellum 120 min after intravenous administration of iodine labeled compound; format: ADME, organism-based; details: in vivo, 2 h; summary of the method: as §3
Rattus norvegicus [15] = test: Distribution of radioactivity in rat brain region cerebellum 60 min after intravenous administration of iodine labeled compound in presence of fluvoxamine blocker in study 1; format: ADME, organism-based; details: in vivo, 1 h; summary of the method: as §1
Rattus norvegicus [16] = test: Distribution of radioactivity in rat brain region pons 60 min after intravenous administration of iodine labeled compound in presence of fluvoxamine blocker in study 1; format: ADME, organism-based; details: in vivo, 1 h; summary of the method: as §1
[17] = target: Sodium-dependent dopamine transporter (Homo sapiens, UniProt Q01959); test: In vitro competitive binding versus [N-methyl-3H]WIN-35428 in murine kidney cells transfected with cDNA for human dopamine transporter (DAT); format: cell-based
[18] = target: Sodium-dependent serotonin transporter (Homo sapiens, UniProt P31645); test: In vitro competitive binding versus [3H]citalopram in murine kidney cells transfected with cDNA for human serotonin transporter (SERT); format: cell-based
Rattus norvegicus [19] = test: Ratio of distribution of radioactivity in rat brain region prefrontal cortex and cerebellum 60 min after intravenous administration of iodine labeled compound in absence of blocker in study 2; format: ADME, organism-based; details: in vivo, 1 h
Rattus norvegicus [20] = test: Distribution of radioactivity in rat testis 60 min after intravenous administration of iodine labeled compound; format: ADME, organism-based; details: in vivo, 1 h; summary of the method: as §2
Rattus norvegicus [21] = test: Distribution of radioactivity in rat brain region frontal cortex 60 min after intravenous administration of iodine labeled compound in absence of blocker in study 1; format: ADME, organism-based; details: in vivo, 1 h; summary of the method: as §1
Rattus norvegicus [22] = test: Distribution of radioactivity in rat brain prefrontal cortex 5 min after intravenous administration of iodine labeled compound; format: ADME, organism-based; details: in vivo; summary of the method: as §4
Rattus norvegicus [23] = test: Distribution of radioactivity in rat brain region striatum 60 min after intravenous administration of iodine labeled compound in presence of RTI-113 blocker in study 1; format: ADME, organism-based; details: in vivo, 1 h
Summary of the method: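 Male Sprague–Dawley rats (250–300 g), ketamine-anaesthetised, received [123I]ZIENT (10 μCi) in 0.2 mL 10% ethanol/0.9% NaCl via the tail vein. […] Rats were killed at 60 min with pentobarbital, brain regions dissected and gamma-counted. Values are % dose/g from decay-corrected, background-subtracted counts against the diluted injected dose.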

Rattus norvegicus [24] = test: Distribution of radioactivity in rat brain prefrontal cortex 30 min after intravenous administration of iodine labeled compound; format: ADME, organism-based; details: in vivo, 0.5 h; summary of the method: as §4
Rattus norvegicus [25] = test: Distribution of radioactivity in rat brain region prefrontal cortex 60 min after intravenous administration of iodine labeled compound in absence of blocker in study 1; format: ADME, organism-based; details: in vivo, 1 h; summary of the method: as §1
Rattus norvegicus [26] = test: Distribution of radioactivity in rat kidney 30 min after intravenous administration of iodine labeled compound; format: ADME, organism-based; details: in vivo, 0.5 h; summary of the method: as §2
Rattus norvegicus [27] = test: Distribution of radioactivity in rat lung 120 min after intravenous administration of iodine labeled compound; format: ADME, organism-based; details: in vivo, 2 h; summary of the method: as §2
Rattus norvegicus [28] = test: Ratio of distribution of radioactivity in rat brain hypothalamus and cerebellum 30 min after intravenous administration of iodine labeled compound; format: ADME, organism-based; details: in vivo, 0.5 h; summary of the method: as §3
Rattus norvegicus [29] = test: Distribution of radioactivity in rat blood 30 min after intravenous administration of iodine labeled compound; format: ADME, organism-based; details: in vivo, 0.5 h
Summary of the method: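 Male Sprague–Dawley rats (225–300 g) under ketamine received 10 µCi radioligand in 0.2 mL 10% EtOH/0.9% NaCl via tail vein, then a saline flush. Killed by cardiac excision at set times. Organs were excised, weighed and gamma-counted. % dose/g was taken against diluted injectate. Mean ± SE and range, n=4 (5 min) or 5 (30–120 min).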

Rattus norvegicus [30] = test: Distribution of radioactivity in rat brain pons 120 min after intravenous administration of iodine labeled compound; format: ADME, organism-based; details: in vivo, 2 h; summary of the method: as §4
Rattus norvegicus [31] = test: Ratio of distribution of radioactivity in rat brain prefrontal cortex and cerebellum 5 min after intravenous administration of iodine labeled compound; format: ADME, organism-based; details: in vivo; summary of the method: as §3
Rattus norvegicus [32] = test: Distribution of radioactivity in rat brain hypothalamus 5 min after intravenous administration of iodine labeled compound; format: ADME, organism-based; details: in vivo; summary of the method: as §4
Rattus norvegicus [33] = test: Ratio of distribution of radioactivity in rat brain prefrontal cortex and cerebellum 60 min after intravenous administration of iodine labeled compound; format: ADME, organism-based; details: in vivo, 1 h; summary of the method: as §3

Chain of Sodium-dependent serotonin transporter (P31645 whole entry): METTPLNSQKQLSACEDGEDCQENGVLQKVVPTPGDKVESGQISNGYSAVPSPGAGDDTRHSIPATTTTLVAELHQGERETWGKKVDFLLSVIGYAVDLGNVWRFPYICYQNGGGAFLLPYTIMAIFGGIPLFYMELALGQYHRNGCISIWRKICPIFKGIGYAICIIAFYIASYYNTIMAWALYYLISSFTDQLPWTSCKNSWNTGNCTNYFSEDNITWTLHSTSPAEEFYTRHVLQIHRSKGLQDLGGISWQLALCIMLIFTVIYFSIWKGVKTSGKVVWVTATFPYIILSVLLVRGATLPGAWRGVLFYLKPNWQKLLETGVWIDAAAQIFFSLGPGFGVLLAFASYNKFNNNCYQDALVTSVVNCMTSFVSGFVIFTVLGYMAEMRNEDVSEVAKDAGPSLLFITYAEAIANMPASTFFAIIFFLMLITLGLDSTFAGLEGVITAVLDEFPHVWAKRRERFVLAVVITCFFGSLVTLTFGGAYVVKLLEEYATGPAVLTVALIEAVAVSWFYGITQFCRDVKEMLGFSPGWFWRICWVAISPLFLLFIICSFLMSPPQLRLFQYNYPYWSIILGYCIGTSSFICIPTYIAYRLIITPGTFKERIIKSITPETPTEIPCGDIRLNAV
Chain of Sodium-dependent dopamine transporter (Q01959 whole entry): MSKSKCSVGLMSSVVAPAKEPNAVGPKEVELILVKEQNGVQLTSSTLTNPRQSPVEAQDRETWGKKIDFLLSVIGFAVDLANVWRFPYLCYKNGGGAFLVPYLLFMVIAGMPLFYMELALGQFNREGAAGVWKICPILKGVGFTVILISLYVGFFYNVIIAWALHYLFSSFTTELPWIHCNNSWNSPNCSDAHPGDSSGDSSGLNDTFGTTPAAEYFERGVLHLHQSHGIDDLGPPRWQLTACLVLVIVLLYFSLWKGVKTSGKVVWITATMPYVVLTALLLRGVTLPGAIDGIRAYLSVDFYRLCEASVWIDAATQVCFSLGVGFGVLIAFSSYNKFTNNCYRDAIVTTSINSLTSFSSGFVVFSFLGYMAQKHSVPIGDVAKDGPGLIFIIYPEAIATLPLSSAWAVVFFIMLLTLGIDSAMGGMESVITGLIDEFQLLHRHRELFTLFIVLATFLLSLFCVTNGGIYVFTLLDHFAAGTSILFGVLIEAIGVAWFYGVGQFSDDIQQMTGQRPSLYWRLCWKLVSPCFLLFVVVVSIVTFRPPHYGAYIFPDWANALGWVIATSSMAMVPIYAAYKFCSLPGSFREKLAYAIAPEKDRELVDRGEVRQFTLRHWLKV

Structure (SMILES): COC(=O)[C@@H]1C2CCC(C[C@@H]1c1ccc(/C=C\I)cc1)N2 (stereo partly drawn)
- Distribution (dose/g) (Rattus norvegicus [1]): 0.83%
- Distribution (dose/g) (Rattus norvegicus [2]): 0.69%
- Distribution (dose/g) (Rattus norvegicus [3]): 1.13%
- Distribution (dose/g) (Rattus norvegicus [4]): 0.62%
- Distribution (dose/g) (Rattus norvegicus [5]): 2.56%
- Distribution (dose/g) (Rattus norvegicus [6]): 0.31%
- Distribution (dose/g) (Rattus norvegicus [7]): 2.58%
- Distribution (dose/g) (Rattus norvegicus [8]): 1.47%
- Distribution (dose/g) (Rattus norvegicus [9]): 1.76%
- Distribution (dose/g) (Rattus norvegicus [10]): 0.92%
- Distribution (dose/g) (Rattus norvegicus [11]): 2.79%
- Distribution (dose/g) (Rattus norvegicus [12]): 0.59%
- Distribution (dose/g) (Rattus norvegicus [13]): 3.2%
- Distribution (dose/g) (Rattus norvegicus [14]): 4.92%
- Distribution (dose/g) (Rattus norvegicus [15]): 0.17%
- Distribution (dose/g) (Rattus norvegicus [16]): 0.25%
- pKi [17]: 8.46
- pKi [18]: 10.30
- Distribution (dose/g) (Rattus norvegicus [19]): 3.89%
- Distribution (dose/g) (Rattus norvegicus [20]): 0.32%
- Distribution (dose/g) (Rattus norvegicus [21]): 0.75%
- Distribution (dose/g) (Rattus norvegicus [22]): 0.77%
- Distribution (dose/g) (Rattus norvegicus [23]): 0.64%
- Distribution (dose/g) (Rattus norvegicus [24]): 0.82%
- Distribution (dose/g) (Rattus norvegicus [25]): 0.93%
- Distribution (dose/g) (Rattus norvegicus [26]): 0.49%
- Distribution (dose/g) (Rattus norvegicus [27]): 0.76%
- Distribution (dose/g) (Rattus norvegicus [28]): 2.38%
- Distribution (dose/g) (Rattus norvegicus [29]): 0.4%
- Distribution (dose/g) (Rattus norvegicus [30]): 0.4%
- Distribution (dose/g) (Rattus norvegicus [31]): 1.45%
- Distribution (dose/g) (Rattus norvegicus [32]): 0.58%
- Distribution (dose/g) (Rattus norvegicus [33]): 3.28%

Reference: ChEMBL document CHEMBL1136726, “Synthesis and characterization of iodine-123 labeled 2beta-carbomethoxy-3beta-(4'-((Z)-2-iodoethenyl)phenyl)nortropane. A ligand for in vivo imaging of serotonin transporters by single-photon-emission tomography” (J Med Chem, 2003)
